# Assay results from BindingDB's records for doi:10.1016/j.ejmech.2013.05.047 (Chulalongkorn University, 2013).
# Experiments:
# [1] = molecular target: T1, Lysosomal alpha-glucosidase (Rattus norvegicus, UniProt Q6P7A9); assay: Non-competitive inhibition of rat intestine maltase using maltose as substrate by Lineweaver-Burk plot analysis
# Procedure, shortened: (§1)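 Same maltase/sucrase reactions, with activity held at 0.45 (maltase) and 0.09 (sucrase) U/mg protein. Inhibitor 0 to 20.4 mM against substrate 1.0 to 20.0 mM. Vmax and Km obtained from Lineweaver–Burk intercepts and slopes. Ki (EI) from a secondary plot of slope versus inhibitor concentration; Ki′ (ESI) from a secondary plot of intercept versus inhibitor concentration.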
# [2] = molecular target: T1, Lysosomal alpha-glucosidase; assay: Competitive inhibition of rat intestine maltase using maltose as substrate by Lineweaver-Burk plot analysis; procedure, shortened: as §1
# [3] = molecular target: T1, Lysosomal alpha-glucosidase; assay: Inhibition of rat intestine maltase using maltose as substrate incubated for 10 mins prior to substrate addition measured after 40 mins by glucose oxidase colorimetric method
# Procedure, shortened: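 Crude intestinal enzyme supernatant (12,000 g, 30 min) preincubated with test compound (1 mg/mL, 10 µL) at 37 C for 10 min. Substrate in 0.1 M phosphate buffer pH 6.9 was then added: maltose 0.58 mM for maltase, sucrose 20 mM for sucrase. Incubated 40 min at 37 C, stopped by heating at 80 C for 15 min. Released glucose measured by the glucose oxidase kit. % inhibition = [(A0 − A1)/A0] × 100.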
# T1 sequence (Q6P7A9 whole entry): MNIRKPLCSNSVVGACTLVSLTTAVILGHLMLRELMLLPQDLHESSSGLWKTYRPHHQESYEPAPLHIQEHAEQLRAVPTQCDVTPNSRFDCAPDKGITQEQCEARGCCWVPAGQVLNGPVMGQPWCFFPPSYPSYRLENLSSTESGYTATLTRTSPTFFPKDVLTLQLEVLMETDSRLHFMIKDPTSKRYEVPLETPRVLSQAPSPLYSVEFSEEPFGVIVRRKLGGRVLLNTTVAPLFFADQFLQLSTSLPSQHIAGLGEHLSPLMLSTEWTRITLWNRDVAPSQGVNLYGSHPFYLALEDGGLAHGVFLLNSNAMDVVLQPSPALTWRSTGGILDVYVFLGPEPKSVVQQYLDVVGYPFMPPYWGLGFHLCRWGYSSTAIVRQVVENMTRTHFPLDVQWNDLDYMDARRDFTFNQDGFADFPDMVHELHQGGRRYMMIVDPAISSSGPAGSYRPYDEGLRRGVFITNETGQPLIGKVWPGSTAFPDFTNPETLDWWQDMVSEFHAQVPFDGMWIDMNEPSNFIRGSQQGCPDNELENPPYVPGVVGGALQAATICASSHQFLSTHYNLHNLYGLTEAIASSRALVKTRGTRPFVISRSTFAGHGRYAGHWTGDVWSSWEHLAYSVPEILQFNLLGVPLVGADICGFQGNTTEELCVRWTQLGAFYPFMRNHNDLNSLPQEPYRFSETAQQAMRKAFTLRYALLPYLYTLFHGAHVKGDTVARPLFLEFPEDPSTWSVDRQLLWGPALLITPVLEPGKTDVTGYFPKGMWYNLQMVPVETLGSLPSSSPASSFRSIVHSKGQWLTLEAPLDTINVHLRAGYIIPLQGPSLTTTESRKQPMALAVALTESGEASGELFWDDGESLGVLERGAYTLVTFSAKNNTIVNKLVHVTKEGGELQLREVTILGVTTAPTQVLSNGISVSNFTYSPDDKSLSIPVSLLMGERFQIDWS
SMILES,Ki [1] [µM],Ki [2] [µM],IC50 [3] [µM]
O=C(/C=C/c1ccc(O)c(O)c1)O[C@@H]1C[C@@H](O)[C@H](O)[C@@H](O)[C@H]1O,64.5,23.8,5.31
COc1ccc(/C=C/C(=O)O[C@H]2C[C@@H](O)[C@H](O)[C@@H](O)[C@H]2O)cc1O,–,–,367
COc1ccc(/C=C/C(=O)O[C@@H]2C[C@@H](O)[C@H](O)[C@@H](O)[C@H]2O)cc1O,–,–,20.8
COc1cc(/C=C/C(=O)O[C@H]2C[C@@H](O)[C@H](O)[C@@H](O)[C@H]2O)ccc1O,–,–,21.1
COc1cc(/C=C/C(=O)O[C@@H]2C[C@@H](O)[C@H](O)[C@@H](O)[C@H]2O)ccc1O,–,–,51.9
O=C(/C=C/c1ccc(O)c(O)c1)O[C@H]1C[C@@H](O)[C@H](O)[C@@H](O)[C@H]1O,–,–,497
"O=C(O)/C=C/c1ccc(O)c(O)c1 [3,4-Dihydroxycinnamate, XVII]",–,–,34.7
